Test results taken from ChEMBL document CHEMBL4411287, “Discovery and optimization of a series of 3-substituted indazole derivatives as multi-target kinase inhibitors for the treatment of lung squamous cell carcinoma” (Eur J Med Chem, 2019).

How the values were obtained:
[1] = molecular target: Receptor-type tyrosine-protein kinase FLT3 (Homo sapiens) (UniProt P36888); test: Inhibition of FLT-3 (unknown origin) at 100 nM relative to control
How it was run: (§1)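 Purified recombinant kinase domains run in ELISA on precoated poly(Glu,Tyr) 4:1 (20 µg/mL) with 10 µM ATP in 50 mM HEPES pH 7.4, 50 mM MgCl2, 0.5 mM MnCl2, 0.2 mM Na3VO4, 1 mM DTT; 1% DMSO control; 60 min at 37 °C. Phosphotyrosine read by PY99 antibody, HRP anti-mouse IgG, OPD/H2O2 at 490 nm; inhibition = [1−A490/A490control]×100%; two separate experiments.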

[2] = molecular target: Insulin-like growth factor 1 receptor (Homo sapiens) (UniProt P08069); test: Inhibition of IGF1R (unknown origin) at 10 nM relative to control; how it was run: as §1
[3] = molecular target: Fibroblast growth factor receptor 3 (Homo sapiens) (UniProt P22607); test: Inhibition of FGFR3 (unknown origin) at 100 nM relative to control; how it was run: as §1
[4] = molecular target: Fibroblast growth factor receptor 1 (Homo sapiens, UniProt P11362); test: Inhibition of FGFR1 (unknown origin) after 60 mins by ELISA
[5] = molecular target: Tyrosine-protein kinase JAK1 (Homo sapiens) (UniProt P23458); test: Inhibition of JAK1 (unknown origin) at 100 nM relative to control; how it was run: as §1
[6] = molecular target: Mitogen-activated protein kinase 1 (Homo sapiens) (UniProt P28482); test: Inhibition of ERK2 (unknown origin) at 10 nM relative to control
[7] = AUC (0 to t) in ICR(CD-1) mouse at 10 mg/kg, po administered via gavage by triple quadrupole mass spectrometric analysis; format: ADME, organism-based; conditions: in vivo
How it was run: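 Oral gavage at 1 mg/mL in 1% Tween80/water to male ICR mice (18-22 g, n=3). Plasma sampled at 0.25, 0.5, 1, 2, 4, 8 and 24 h, protein precipitated with methanol:acetonitrile (1:1) containing internal standard, and quantified by UPLC-triple quadrupole MS. AUC and MRT were taken from per-animal time-concentration curves. Cmax is the maximum plasma level and Tmax the time to reach it.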

[8] = molecular target: Focal adhesion kinase 1 (Homo sapiens) (UniProt Q05397); test: Inhibition of FAK (unknown origin) at 10 nM relative to control; how it was run: as §1
[9] = molecular target: Vascular endothelial growth factor receptor 2 (Homo sapiens) (UniProt P35968); test: Inhibition of VEGFR2 (unknown origin) at 100 nM relative to control
How it was run: (§2)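 ELISA with purified recombinant kinase on plates precoated with poly(Glu,Tyr) 4:1 at 20 µg/mL. ATP 10 µM in HEPES pH 7.4 buffer with MgCl2, MnCl2, Na3VO4 and DTT. Run 60 min at 37 °C. Detected with anti-phosphotyrosine PY99, HRP secondary antibody and o-phenylenediamine, read at 490 nm. Inhibition % = [1 − A490/A490 control]×100. 1% DMSO as negative control.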

[10] = molecular target: Vascular endothelial growth factor receptor 2 (Homo sapiens) (UniProt P35968); test: Inhibition of VEGFR2 (unknown origin) at 10 nM relative to control; how it was run: as §2
[11] = molecular target: Tyrosine-protein kinase receptor UFO (Homo sapiens) (UniProt P30530); test: Inhibition of AXL (unknown origin) at 100 nM relative to control
[12] = molecular target: Receptor tyrosine-protein kinase erbB-2 (Homo sapiens) (UniProt P04626); test: Inhibition of ErbB2 (unknown origin) at 10 nM relative to control; how it was run: as §1
[13] = molecular target: Proto-oncogene tyrosine-protein kinase Src (Homo sapiens) (UniProt P12931); test: Inhibition of c-Src (unknown origin) at 1000 nM relative to control; how it was run: as §2
SNU-16 = test: Antiproliferative activity against FGFR2 amplified human SNU16 cells after 72 hrs by CCK8 assay; format: functional, cell-based; conditions: SNU-16, 72 h
How it was run: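 Cells seeded at low density in growth medium and compounds added the next day. Incubated 72 h, then proliferation read by sulforhodamine B, MTT or CCK-8. IC50 obtained by four-parameter concentration-response curve fitting.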

[14] = molecular target: Tyrosine-protein kinase BTK (Homo sapiens) (UniProt Q06187); test: Inhibition of BTK (unknown origin) at 10 nM relative to control
[15] = molecular target: Focal adhesion kinase 1 (Homo sapiens) (UniProt Q05397); test: Inhibition of FAK (unknown origin) at 1000 nM relative to control; how it was run: as §1
[16] = molecular target: Receptor tyrosine-protein kinase erbB-2 (Homo sapiens) (UniProt P04626); test: Inhibition of ErbB2 (unknown origin) at 100 nM relative to control; how it was run: as §1
[17] = molecular target: Fibroblast growth factor receptor 2 (Homo sapiens) (UniProt P21802); test: Inhibition of FGFR2 phosphorylation in human SNU-16 cells after 2 hrs by Western blot analysis; format: cell-based
How it was run: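 SNU-16 cells exposed to compound for 2 h at 37 °C, lysed in 1× SDS sample buffer, resolved by 10% SDS-PAGE and blotted to nitrocellulose; probed for phospho-FGFR, FGFR2, phospho-ERK, ERK and GAPDH, then HRP anti-rabbit or anti-mouse IgG; enhanced chemiluminescence detection.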

Sequence of Vascular endothelial growth factor receptor 2 (Homo sapiens) (P35968 whole entry): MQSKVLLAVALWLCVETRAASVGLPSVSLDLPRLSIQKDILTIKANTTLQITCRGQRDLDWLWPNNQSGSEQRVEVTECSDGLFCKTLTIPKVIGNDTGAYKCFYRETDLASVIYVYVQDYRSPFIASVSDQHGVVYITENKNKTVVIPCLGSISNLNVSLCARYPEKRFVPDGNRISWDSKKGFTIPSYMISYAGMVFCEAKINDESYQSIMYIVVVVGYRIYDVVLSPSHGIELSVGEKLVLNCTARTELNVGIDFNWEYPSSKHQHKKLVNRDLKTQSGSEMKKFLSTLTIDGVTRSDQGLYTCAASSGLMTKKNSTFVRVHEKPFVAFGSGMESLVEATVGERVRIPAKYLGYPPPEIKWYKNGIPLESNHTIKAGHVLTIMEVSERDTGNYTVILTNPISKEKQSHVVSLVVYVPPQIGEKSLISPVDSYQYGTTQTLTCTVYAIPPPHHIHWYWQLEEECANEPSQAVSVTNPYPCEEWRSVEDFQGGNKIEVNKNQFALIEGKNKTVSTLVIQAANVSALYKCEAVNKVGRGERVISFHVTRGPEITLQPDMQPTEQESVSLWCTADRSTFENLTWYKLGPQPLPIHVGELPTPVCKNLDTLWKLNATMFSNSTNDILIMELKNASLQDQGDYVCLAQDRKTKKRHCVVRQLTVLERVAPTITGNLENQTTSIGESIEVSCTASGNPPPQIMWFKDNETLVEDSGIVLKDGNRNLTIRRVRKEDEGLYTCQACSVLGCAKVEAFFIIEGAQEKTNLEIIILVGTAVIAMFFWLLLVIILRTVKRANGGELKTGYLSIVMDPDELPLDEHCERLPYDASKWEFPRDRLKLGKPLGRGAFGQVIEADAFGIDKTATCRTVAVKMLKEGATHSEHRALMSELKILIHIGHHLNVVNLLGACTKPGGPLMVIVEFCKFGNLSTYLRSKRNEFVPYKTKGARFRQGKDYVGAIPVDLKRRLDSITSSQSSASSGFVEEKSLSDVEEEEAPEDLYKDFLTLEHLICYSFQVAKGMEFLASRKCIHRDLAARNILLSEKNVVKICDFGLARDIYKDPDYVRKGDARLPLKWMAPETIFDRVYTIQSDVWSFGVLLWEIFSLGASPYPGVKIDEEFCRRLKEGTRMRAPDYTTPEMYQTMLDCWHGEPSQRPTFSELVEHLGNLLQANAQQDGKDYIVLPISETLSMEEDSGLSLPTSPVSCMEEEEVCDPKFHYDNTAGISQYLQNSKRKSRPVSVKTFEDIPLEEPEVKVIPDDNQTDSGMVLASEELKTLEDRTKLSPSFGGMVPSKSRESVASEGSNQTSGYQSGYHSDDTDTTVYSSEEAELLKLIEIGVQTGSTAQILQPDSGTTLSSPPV
Sequence of Focal adhesion kinase 1 (Homo sapiens) (Q05397 2-1052 limits assumed): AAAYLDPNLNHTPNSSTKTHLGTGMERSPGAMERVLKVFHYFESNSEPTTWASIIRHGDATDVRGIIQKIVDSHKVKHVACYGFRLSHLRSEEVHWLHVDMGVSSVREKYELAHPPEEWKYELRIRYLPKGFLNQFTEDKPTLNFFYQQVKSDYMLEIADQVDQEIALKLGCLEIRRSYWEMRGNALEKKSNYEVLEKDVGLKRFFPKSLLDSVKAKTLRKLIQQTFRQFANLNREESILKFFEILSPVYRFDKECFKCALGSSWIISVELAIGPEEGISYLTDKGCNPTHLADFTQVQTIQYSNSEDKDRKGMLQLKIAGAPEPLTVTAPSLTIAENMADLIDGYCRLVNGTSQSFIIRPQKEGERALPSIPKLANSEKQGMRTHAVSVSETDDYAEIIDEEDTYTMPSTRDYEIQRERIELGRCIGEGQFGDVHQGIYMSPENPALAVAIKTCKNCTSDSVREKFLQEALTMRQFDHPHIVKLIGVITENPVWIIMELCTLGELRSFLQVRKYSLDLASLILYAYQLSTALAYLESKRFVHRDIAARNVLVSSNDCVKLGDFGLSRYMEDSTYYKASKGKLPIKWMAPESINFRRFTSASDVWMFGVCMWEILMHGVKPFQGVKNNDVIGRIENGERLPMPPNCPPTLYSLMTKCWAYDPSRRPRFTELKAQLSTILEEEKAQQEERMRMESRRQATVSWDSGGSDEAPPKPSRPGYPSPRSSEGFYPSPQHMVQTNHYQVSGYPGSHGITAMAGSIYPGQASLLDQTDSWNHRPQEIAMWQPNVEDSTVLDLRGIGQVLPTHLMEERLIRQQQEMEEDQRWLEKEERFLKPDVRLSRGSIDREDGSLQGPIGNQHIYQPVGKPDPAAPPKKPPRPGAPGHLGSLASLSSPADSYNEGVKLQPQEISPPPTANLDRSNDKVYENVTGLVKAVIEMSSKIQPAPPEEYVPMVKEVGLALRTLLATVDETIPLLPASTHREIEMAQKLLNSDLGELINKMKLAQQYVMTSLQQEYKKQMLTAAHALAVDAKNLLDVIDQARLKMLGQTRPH
Sequence of Receptor tyrosine-protein kinase erbB-2 (Homo sapiens) (P04626 whole entry): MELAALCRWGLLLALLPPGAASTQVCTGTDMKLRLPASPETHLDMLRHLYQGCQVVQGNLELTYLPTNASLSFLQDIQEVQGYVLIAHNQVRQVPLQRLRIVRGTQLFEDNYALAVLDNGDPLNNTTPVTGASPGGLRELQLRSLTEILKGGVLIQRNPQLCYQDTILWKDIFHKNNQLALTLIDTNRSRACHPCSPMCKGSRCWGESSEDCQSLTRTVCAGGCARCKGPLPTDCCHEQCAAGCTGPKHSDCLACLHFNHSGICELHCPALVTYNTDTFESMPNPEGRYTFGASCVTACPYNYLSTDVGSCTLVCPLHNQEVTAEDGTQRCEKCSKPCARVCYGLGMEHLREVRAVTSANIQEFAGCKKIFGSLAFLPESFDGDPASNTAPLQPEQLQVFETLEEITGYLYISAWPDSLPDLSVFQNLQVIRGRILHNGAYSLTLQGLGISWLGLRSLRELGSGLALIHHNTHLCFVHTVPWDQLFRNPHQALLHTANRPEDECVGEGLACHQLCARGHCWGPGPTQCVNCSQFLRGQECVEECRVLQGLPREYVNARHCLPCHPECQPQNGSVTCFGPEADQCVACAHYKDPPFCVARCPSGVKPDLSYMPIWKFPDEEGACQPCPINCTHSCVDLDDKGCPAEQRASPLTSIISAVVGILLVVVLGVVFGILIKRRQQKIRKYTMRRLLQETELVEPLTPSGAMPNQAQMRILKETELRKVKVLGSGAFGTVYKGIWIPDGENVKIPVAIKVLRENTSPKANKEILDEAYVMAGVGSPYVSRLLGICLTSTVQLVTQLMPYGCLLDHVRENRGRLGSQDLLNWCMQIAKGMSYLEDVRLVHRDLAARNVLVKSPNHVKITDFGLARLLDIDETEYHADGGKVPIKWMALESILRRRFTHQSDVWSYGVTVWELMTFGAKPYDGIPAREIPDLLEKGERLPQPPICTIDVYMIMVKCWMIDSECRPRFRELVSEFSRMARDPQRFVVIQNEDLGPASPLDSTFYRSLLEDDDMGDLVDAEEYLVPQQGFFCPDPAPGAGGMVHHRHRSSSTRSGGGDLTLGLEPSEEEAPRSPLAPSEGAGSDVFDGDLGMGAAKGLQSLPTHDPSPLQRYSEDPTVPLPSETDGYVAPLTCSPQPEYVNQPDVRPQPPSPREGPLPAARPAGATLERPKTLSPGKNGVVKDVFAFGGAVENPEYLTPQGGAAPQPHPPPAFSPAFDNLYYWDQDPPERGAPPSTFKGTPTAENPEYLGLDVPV
Sequence of Fibroblast growth factor receptor 1 (P11362 whole entry): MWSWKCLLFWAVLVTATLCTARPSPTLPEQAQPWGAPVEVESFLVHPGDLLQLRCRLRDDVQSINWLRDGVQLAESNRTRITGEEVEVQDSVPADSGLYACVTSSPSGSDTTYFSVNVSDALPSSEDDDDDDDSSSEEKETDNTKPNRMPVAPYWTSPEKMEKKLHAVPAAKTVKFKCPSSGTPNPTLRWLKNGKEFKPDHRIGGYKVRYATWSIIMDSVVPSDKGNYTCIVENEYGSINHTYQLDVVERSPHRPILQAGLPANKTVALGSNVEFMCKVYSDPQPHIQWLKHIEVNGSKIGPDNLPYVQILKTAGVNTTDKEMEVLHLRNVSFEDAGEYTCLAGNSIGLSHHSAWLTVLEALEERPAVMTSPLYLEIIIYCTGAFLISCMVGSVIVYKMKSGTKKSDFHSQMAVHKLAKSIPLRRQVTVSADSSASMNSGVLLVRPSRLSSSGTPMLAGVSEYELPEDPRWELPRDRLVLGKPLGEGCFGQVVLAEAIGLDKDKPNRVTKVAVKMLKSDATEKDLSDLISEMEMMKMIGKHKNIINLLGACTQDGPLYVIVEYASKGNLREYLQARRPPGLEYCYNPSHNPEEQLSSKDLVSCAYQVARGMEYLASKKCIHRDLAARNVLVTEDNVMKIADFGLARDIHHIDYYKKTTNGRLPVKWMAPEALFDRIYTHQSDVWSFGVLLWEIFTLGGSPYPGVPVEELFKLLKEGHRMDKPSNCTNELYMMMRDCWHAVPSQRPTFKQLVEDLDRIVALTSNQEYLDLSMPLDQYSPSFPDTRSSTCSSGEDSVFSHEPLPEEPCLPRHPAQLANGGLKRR
Sequence of Proto-oncogene tyrosine-protein kinase Src (Homo sapiens) (P12931 2-536 limits assumed): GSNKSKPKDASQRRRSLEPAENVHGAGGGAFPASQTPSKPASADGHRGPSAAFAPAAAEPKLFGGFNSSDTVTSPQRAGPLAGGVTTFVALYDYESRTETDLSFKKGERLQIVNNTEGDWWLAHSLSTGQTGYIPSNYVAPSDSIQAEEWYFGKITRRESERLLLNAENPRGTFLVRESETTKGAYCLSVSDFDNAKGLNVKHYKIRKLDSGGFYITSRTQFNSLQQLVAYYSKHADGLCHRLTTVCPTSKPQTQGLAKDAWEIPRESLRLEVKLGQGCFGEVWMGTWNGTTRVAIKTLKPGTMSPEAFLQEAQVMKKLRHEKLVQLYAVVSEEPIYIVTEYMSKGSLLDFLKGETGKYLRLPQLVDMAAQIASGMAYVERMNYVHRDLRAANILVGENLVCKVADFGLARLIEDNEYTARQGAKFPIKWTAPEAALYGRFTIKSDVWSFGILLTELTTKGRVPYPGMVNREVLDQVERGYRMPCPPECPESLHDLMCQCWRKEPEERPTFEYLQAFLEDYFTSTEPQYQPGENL

**Q.** Which results are given for Cc1ccc(C(=O)Nc2cccc(C(F)(F)F)c2)cc1-c1ccc2c(-c3cnn(C4CC4)c3)n[nH]c2c1?
**A.** inhibition [1]: 80.6%; inhibition [2]: 0%; inhibition [3]: 82%; IC50 [4]: 31.1 nM; inhibition [5]: 13.1%; inhibition [6]: 0.3%; AUC(0-t) [7]: 7640 ng·h/mL; inhibition [8]: 1.1%; inhibition [9]: 99.2%; inhibition [10]: 90.1%; inhibition [11]: 72.6%; inhibition [12]: 8.2%; inhibition [13]: 96.8%; IC50 (SNU-16): 93.4 nM; inhibition [14]: 32%; inhibition [15]: 81.7%; inhibition [16]: 5.6%; inhibition [17]: Dose-dependent effect
